Columns and labels:
MCF-7 cells = test: Proliferation study; type: cell-based; conditions: tamoxifen-sensitive MCF7 cells, 1 nM estradiol, 7 days, MTT
Outline: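 MCF-7 cells were maintained in phenol red free DMEM F-12 HAM with glutamine, penicillin/streptomycin and 10% FBS at 37 °C under 5% CO2. […] Cell number was read by MTT. Two experiments were run, each in triplicate.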

[1] = target: T1, ER alpha levels in MCF7 cells (Homo sapiens, UniProt P03372); test: Receptor stability study; type: cell-based; conditions: 24 hours, 10 nM estradiol, 100 nM fulvestrant, 10 μM OHT-6C-BODIPY
T1 sequence (P03372 1-595): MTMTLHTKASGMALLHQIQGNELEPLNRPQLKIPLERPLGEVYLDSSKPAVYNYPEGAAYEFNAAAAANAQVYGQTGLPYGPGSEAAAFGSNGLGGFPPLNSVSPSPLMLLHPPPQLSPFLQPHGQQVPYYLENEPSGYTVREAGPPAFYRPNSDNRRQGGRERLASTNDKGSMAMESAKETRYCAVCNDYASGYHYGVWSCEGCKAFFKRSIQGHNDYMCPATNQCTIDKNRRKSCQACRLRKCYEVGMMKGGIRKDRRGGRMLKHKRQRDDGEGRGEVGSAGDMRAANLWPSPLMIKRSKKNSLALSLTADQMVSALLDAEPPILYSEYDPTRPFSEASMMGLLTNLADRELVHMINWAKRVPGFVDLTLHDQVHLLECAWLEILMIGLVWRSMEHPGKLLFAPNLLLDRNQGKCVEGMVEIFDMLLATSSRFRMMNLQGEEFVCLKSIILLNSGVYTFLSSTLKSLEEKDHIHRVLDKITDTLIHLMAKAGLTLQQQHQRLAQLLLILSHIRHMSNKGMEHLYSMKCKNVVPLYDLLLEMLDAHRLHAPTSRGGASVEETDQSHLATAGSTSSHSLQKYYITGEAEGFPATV

| Structure (SMILES) | Effect on estradiol-induced growth (MCF-7 cells) | Effect on cellular ER alpha levels [1] |
| --- | --- | --- |
| CC/C(=C(\c1ccc(O)cc1)c1ccc(OCCN(C)C)cc1)c1ccccc1 [OHT, 4-hydroxytamoxifen] | able to block estradiol-induced growth | – |
| C[C@]12CC[C@@H]3c4ccc(O)cc4C[C@@H](CCCCCCCCC[S+]([O-])CCCC(F)(F)C(F)(F)F)[C@H]3[C@@H]1CC[C@@H]2O (some centres unmarked) [fulvestrant] | – | marked receptor downregulation |

From PMC2874112 (Bioconjugate chemistry, 2010)
